Measured values: ChEMBL document CHEMBL3351733, “Inhibition of the lymphoid tyrosine phosphatase: the effect of zinc(II) ions and chelating ligand fragments on enzymatic activity” (Bioorg Med Chem Lett, 2014)
The source made the active and inactive calls. The rule behind the calls is not given here.

What was measured:
[1] = target: T1, Tyrosine-protein phosphatase non-receptor type 22 (Homo sapiens, UniProt Q9Y2R2); test: Inhibition of LYP (unknown origin) using DiFMUP substrate incubated for 2 hrs
T1 sequence (Q9Y2R2 whole entry): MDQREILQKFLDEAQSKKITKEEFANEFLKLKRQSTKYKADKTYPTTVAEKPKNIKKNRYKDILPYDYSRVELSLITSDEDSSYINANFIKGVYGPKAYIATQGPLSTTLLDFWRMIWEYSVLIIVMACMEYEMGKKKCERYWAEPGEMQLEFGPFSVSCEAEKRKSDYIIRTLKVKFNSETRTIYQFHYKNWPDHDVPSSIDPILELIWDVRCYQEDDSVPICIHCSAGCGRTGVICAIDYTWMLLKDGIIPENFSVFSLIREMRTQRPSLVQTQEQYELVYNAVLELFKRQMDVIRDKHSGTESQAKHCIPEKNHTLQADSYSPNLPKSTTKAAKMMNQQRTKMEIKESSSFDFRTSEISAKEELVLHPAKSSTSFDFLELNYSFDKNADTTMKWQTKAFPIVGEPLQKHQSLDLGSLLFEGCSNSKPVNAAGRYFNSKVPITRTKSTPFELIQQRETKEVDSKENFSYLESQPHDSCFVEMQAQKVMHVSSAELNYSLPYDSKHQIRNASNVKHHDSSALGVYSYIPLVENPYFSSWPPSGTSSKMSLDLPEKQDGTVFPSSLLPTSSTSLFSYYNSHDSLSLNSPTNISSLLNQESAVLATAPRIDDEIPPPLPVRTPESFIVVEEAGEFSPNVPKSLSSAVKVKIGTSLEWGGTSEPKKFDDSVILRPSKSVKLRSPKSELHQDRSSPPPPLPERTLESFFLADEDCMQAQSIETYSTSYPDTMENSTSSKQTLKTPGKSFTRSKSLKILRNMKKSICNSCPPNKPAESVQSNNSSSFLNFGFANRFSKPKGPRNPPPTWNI
Procedure, shortened: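 LYP preincubated with inhibitor for 0, 30, 60 and 120 min before activity was read, without added zinc. IC50 came from the dose-response after the 2 h incubation.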

[2] = target: T2, Tyrosine-protein phosphatase non-receptor type 22 (Homo sapiens) (UniProt Q9Y2R2); test: Inhibition of LYP (unknown origin) incubated for 30 mins at 25 degC before addition of DiFMUP substrate in presence of 5 uM zinc acetate; conditions: TDE = time-dependent effect
T2 sequence (whole entry): T1 sequence (Q9Y2R2 whole entry)
Procedure, shortened: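 Fragment screen and follow-up dose-response run with 5 μM zinc acetate added to the LYP assay, alongside a parallel series without zinc.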

[3] = target: T3, Tyrosine-protein phosphatase non-receptor type 1 (Homo sapiens) (UniProt P18031); test: Inhibition of PTP1B (unknown origin)
T3 sequence (whole entry): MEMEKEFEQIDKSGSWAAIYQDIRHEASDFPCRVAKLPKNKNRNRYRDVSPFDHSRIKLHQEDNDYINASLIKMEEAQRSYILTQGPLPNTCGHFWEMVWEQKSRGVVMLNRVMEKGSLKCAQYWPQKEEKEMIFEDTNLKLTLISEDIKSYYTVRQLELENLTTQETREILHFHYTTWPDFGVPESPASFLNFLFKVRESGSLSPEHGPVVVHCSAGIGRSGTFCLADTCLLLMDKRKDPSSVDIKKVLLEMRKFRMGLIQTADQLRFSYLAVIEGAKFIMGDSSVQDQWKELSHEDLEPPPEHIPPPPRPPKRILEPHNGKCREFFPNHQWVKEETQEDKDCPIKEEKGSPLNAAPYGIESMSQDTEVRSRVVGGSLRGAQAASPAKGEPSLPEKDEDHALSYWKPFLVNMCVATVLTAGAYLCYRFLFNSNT

[4] = target: T4, Receptor-type tyrosine-protein phosphatase C (Homo sapiens) (UniProt P08575); test: Inhibition of CD45 (unknown origin)
T4 sequence (whole entry): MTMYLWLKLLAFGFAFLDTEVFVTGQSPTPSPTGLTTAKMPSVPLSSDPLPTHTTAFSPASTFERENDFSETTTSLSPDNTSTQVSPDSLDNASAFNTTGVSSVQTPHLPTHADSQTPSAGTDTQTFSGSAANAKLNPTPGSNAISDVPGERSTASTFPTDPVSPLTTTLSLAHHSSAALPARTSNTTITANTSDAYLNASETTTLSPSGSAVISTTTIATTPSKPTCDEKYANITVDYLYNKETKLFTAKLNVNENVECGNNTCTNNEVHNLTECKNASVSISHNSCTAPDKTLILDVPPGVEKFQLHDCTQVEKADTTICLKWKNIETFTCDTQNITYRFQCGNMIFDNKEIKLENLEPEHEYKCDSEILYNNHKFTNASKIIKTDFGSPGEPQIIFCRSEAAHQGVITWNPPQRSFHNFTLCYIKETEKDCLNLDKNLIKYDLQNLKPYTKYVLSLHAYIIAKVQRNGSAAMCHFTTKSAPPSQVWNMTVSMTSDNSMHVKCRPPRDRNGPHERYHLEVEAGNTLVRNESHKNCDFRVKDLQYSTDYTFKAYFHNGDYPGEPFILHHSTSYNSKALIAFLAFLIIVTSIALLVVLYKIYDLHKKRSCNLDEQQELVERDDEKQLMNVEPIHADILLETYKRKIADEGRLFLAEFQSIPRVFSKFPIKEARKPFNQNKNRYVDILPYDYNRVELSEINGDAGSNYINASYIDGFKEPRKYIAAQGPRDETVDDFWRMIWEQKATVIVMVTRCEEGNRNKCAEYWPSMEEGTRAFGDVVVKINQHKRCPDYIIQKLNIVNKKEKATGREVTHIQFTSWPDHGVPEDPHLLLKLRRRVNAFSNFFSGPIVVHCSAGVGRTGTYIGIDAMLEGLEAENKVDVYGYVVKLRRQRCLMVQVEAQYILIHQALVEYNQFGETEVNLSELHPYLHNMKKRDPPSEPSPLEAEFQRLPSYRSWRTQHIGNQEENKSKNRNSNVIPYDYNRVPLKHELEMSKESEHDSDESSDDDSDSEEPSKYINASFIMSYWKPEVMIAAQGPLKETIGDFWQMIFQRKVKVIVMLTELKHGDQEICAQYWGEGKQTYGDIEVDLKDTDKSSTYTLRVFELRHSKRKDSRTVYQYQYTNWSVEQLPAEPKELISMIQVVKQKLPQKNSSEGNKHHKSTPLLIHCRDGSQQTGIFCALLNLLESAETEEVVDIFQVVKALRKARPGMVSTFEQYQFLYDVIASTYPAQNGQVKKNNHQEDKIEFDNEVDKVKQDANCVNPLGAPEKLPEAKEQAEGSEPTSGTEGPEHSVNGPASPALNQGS

[5] = Inhibition of YopH (unknown origin)
[6] = target: T2, Tyrosine-protein phosphatase non-receptor type 22 (Homo sapiens); test: Inhibition of LYP (unknown origin) at 20 to 100 uM incubated for 30 mins at 25 degC before addition of DiFMUP substrate
[7] = target: T2, Tyrosine-protein phosphatase non-receptor type 22 (Homo sapiens); test: Protection against 40 uM zinc-acetate-induced inhibition of LYP (unknown origin) at 80 uM incubated for 30 mins at 25 degC before addition of DiFMUP substrate

Row | Compound | IC50 [1] | inhibition [6] | Activity [7] | further results
1 | O=C1C=C(O)C(=O)c2ccccc21 [LAWSONE] | 5600 nM |  |  | 
2 | Oc1ccc2ccccc2c1O | 2520 nM |  |  | inhibition [2]: tde; inhibition [3]: Active; inhibition [4]: Active; inhibition [5]: Active
3 | Oc1ccc(Cl)c2cccnc12 |  | inactive | Active | 
4 | O=C(O)c1cccc(C(=O)O)n1 |  | inactive | Active | 
5 | O=C1C=Cc2ccccc2C1=O [1,2-NAPHTHOQUINONE] | 1100 nM |  |  | 
6 | c1ccc(CNCc2ccccn2)nc1 |  | inactive | Active | 
